Entries after “also recorded” stand apart in the source; their conditions may differ. Where no end group is shown, it is not given here. MBP = maltose binding protein (fused N-terminally to the peptide)
B9: IKKβ(1-669) EE, 6xHis tag removed (enzyme, human, UniProt O14920 1-669, looked up)
chain: MSWSPSLTTQTCGAWEMKERLGTGGFGNVIRWHNQETGEQIAIKQCRQELSPRNRERWCLEIQIMRRLTHPNVVAARDVPEGMQNLAPNDLPLLAMEYCQGGDLRKYLNQFENCCGLREGAILTLLSDIASALRYLHENRIIHRDLKPENIVLQQGEQRLIHKIIDLGYAKELDQGELCTEFVGTLQYLAPELLEQQKYTVTVDYWSFGTLAFECITGFRPFLPNWQPVQWHSKVRQKSEVDIVVSEDLNGTVKFSSSLPYPNNLNSVLAERLEKWLQLMLMWHPRQRGTDPTYGPNGCFKALDDILNLKLVHILNMVTGTIHTYPVTEDESLQSLKARIQQDTGIPEEDQELLQEAGLALIPDKPATQCISDGKLNEGHTLDMDLVFLFDNSKITYETQISPRPQPESVSCILQEPKRNLAFFQLRKVWGQVWHSIQTLKEDCNRLQQGQRAAMMNLLRNNSCLSKMKNSMASMSQQLKAKLDFFKTSIQIDLEKYSEQTEFGITSDKLLLAWREMEQAVELCGRENEVKLLVERMMALQTDIVDLQRSPMGRKQGGTLDDLEEQARELYRRLREKPRDQRTEGDSQEMVRLLLQAIQSFEKKVRVIYTQLSKTVVCKQKALELLPKVEEVVSLMNEDEKTVVRLQEKRQKELWNLLKIACSKVRGPV

Legend:
[1] = target: T1, IKKα(10-667) EE homodimer (Homo sapiens, UniProt O15111, S176E/S180E); assay: ITC of synthetic YDDΦxΦ peptides with IKKα homodimer; type: binding; details: for ITC binding to IKKα, in words: 25 °C, titration of the IKKα homodimer with synthetic peptide
T1 sequence (O15111 10-667 S176E/S180E): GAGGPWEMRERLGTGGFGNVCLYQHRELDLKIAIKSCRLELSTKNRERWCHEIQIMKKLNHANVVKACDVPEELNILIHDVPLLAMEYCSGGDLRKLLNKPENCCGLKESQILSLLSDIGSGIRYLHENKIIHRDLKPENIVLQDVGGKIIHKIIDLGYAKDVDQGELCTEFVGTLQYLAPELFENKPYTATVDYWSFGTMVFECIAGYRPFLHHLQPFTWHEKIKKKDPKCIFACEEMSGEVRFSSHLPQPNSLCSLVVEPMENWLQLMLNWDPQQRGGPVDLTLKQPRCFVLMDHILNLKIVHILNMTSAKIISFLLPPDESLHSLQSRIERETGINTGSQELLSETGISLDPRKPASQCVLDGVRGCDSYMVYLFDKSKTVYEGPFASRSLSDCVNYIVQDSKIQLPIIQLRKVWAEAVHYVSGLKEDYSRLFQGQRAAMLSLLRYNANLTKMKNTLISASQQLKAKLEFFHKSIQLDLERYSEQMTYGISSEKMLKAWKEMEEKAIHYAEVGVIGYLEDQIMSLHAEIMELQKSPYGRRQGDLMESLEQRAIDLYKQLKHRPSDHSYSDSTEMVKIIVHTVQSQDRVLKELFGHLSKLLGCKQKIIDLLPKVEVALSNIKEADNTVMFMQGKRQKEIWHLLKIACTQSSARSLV
In short: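 IKKα(10-667) EE was expressed in Sf21 insect cells and purified by Ni-NTA affinity. It was then dialyzed overnight at 4 °C against ITC buffer (20 mM HEPES pH 8.0, 150 mM NaCl, 1 mM TCEP), which was used for all titrations unless otherwise stated.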

[2] = tested on: IKKα/β heterodimer (6xHis-IKKβ(1-669) EE, Strep-IKKα(10-667) EE); assay: MBP-pulldown with purified IKKα/β heterodimer; type: binding; details: MBP-IκBα pep(s) vs MBP negative control, Coomassie
In short: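 Heterodimer co-expressed in Sf21 insect cells, purified on Strep-Tactin then Ni-NTA, pre-incubated with 1 mM ATP, MgCl2, β-glycerophosphate, NaF and orthovanadate for 1 h on ice, then gel-filtered in Tris pH 8.0 buffer. MBP-fusion baits expressed in E. coli BL21(DE3), captured on amylose resin. Binding in 20 mM Tris pH 8.0, 150 mM NaCl, 2 mM DTT. Bound proteins Coomassie-stained.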

[3] = target: T2, 6xHis-IKKβ(1-669) EE (human, UniProt O14920 1-669, S177E | S181E); assay: cross-linking
T2 sequence (looked up): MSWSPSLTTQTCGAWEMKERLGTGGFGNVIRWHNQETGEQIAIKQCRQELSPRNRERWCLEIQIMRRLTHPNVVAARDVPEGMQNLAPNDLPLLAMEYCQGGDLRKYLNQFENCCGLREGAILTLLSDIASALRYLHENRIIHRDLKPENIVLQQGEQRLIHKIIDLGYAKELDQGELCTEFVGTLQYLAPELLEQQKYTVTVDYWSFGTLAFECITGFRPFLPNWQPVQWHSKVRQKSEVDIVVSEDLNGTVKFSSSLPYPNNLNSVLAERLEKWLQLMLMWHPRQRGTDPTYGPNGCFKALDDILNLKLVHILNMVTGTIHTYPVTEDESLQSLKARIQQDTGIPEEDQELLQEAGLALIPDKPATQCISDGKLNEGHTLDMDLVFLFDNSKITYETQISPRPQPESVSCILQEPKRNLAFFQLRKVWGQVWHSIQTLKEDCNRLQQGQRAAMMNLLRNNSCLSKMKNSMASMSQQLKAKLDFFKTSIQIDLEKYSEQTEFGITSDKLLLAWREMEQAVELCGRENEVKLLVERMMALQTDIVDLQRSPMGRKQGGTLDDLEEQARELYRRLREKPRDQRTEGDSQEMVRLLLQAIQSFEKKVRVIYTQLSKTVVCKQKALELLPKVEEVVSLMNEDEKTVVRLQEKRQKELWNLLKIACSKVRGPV

[4] = target: B9; assay: ITC
[5] = target: T3, IKKα(10-667) EE, 6xHis tag removed (UniProt O15111 10-667, S176E | S180E); assay: ITC
T3 sequence (looked up): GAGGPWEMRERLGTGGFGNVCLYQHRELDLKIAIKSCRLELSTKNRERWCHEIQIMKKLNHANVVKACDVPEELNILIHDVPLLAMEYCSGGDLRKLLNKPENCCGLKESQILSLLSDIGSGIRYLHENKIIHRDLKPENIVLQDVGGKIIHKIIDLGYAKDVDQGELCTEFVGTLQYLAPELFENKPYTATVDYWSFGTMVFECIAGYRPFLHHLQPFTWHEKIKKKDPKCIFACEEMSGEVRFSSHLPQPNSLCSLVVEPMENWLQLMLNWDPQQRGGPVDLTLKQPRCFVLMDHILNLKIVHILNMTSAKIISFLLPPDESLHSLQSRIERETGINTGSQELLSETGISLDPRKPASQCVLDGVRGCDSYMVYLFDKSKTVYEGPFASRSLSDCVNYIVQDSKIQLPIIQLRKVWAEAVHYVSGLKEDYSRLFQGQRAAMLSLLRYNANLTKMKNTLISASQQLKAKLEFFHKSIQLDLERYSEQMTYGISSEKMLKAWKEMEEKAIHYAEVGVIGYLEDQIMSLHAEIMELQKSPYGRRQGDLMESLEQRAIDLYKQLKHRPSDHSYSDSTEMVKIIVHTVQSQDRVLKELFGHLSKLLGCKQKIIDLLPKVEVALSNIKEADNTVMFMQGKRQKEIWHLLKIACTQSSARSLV

[6] = target: T2, 6xHis-IKKβ(1-669) EE; assay: pull-down
[7] = tested on: MEF cells KO for IκBα, IκBβ, IκBε; assay: In cellulo degradation of retro-transduced IκBα proteins after TNFα; type: cell-based, mouse; details: retro-transduced IκBα constructs, TNFα 20 ng/ml, compared with wt IκBα
In short: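 Retroviruses came from Phoenix-eco cells (5 × 10^6) transfected with 6 μg pBABE-IκBα plasmid; empty vector was the control. Medium was changed at 6 h and the virus-containing medium collected at 48 h, filtered, and used to infect the MEFs.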

[8] = target: T2, 6xHis-IKKβ(1-669) EE; assay: pull-down; remark: listed apart in the source
[9] = target: the molecule itself; assay: crystal structure

For LSSANSLYDDIECFLMELEQPA [IRF7 pep], the “ITC binding to IKKα, in words” value [1] was “too weak to allow for accurate thermodynamic analysis; also recorded: binds with weak affinity to IKKα”.

Work on “EFTEDELPYDDLVFGGQRLTL-NH2 [IκBα pep C308L]” yielded a Kd [1] of 0.42 µM.

For “IκBα pep(s): 17 amino acid peptide, residues 301-317 of IκBα, fused to MBP ({MBP}-DELPYDDCVFGGQRLTL)”, the “binding of the IKKα/β heterodimer in MBP-pulldown, in words” value [2] was “specifically binds”.

With EFTEDELPpYDDLVFGGQRLTL [pY-IκBα pep] the “ITC binding to IKKα, in words” value [1] was “too weak to allow for accurate thermodynamic analysis; also recorded: absence of interaction”.

B1: C308L/R314K IκBα pep (synthetic) (peptide)
peptide: EFTEDELPYDDLVFGGQKLTL-NH2
B1: binds [3].

B2: IκBα pep (synthetic, residues 297-317 of IκBα) (peptide)
peptide: EFTEDELPYDDCVFGGQRLTL
With B2 the Kd [4] was 40 µM, the dH [4] was -16.3 kcal/mol and the “stoichiometry N” value [4] was 0.63. For the same molecule, the Kd [5] was 7.7 µM, the dH [5] was -14.2 kcal/mol and the “stoichiometry N” value [5] was 0.63.

B3: C308L IκBα pep (synthetic) (peptide)
peptide: EFTEDELPYDDLVFGGQRLTL-NH2
B3 was tested, and the Kd [4] was 2.4 µM, the dH [4] was -11.5 kcal/mol and the “stoichiometry N” value [4] was 0.66.

B4: MBP-IκBα full length (natural protein, human, UniProt P25963 1-317, looked up)
chain: MFQAAERPQEWAMEGPRDGLKKERLLDDRHDSGLDSMKDEEYEQMVKELQEIRLEPQEVPRGSEPWKQQLTEDGDSFLHLAIIHEEKALTMEVIRQVKGDLAFLNFQNNLQQTPLHLAVITNQPEIAEALLGAGCDPELRDFRGNTPLHLACEQGCLASVGVLTQSCTTPHLHSILKATNYNGHTCLHLASIHGYLGIVELLVSLGADVNAQEPCNGRTALHLAVDLQNPDLVSLLLKCGADVNRVTYQGYSPYQLTWGRPSTRIQQQLGQLTLENLQMLPESEDEESYDTESEFTEFTEDELPYDDCVFGGQRLTL
B4: binds [6].

B5: IkBa C308F (protein, UniProt P25963 1-317, looked up, variant C308F)
NF-kappa-B inhibitor alpha: MFQAAERPQEWAMEGPRDGLKKERLLDDRHDSGLDSMKDEEYEQMVKELQEIRLEPQEVPRGSEPWKQQLTEDGDSFLHLAIIHEEKALTMEVIRQVKGDLAFLNFQNNLQQTPLHLAVITNQPEIAEALLGAGCDPELRDFRGNTPLHLACEQGCLASVGVLTQSCTTPHLHSILKATNYNGHTCLHLASIHGYLGIVELLVSLGADVNAQEPCNGRTALHLAVDLQNPDLVSLLLKCGADVNRVTYQGYSPYQLTWGRPSTRIQQQLGQLTLENLQMLPESEDEESYDTESEFTEFTEDELPYDDFVFGGQRLTL
In the case of B5, the “IκBα degradation after TNFα stimulation, in words” value [7] is reported as “slightly faster compared to that of the wt IκBα protein”.

B6: MBP-IκBα pep(s) C308L (peptide, UniProt P25963 301-317, looked up)
chain: DELPYDDLVFGGQRLTL
B6: binds [8].

B7: MBP-IκBα(73-317) (domain or fragment, human, UniProt P25963 73-317, looked up)
chain: DGDSFLHLAIIHEEKALTMEVIRQVKGDLAFLNFQNNLQQTPLHLAVITNQPEIAEALLGAGCDPELRDFRGNTPLHLACEQGCLASVGVLTQSCTTPHLHSILKATNYNGHTCLHLASIHGYLGIVELLVSLGADVNAQEPCNGRTALHLAVDLQNPDLVSLLLKCGADVNRVTYQGYSPYQLTWGRPSTRIQQQLGQLTLENLQMLPESEDEESYDTESEFTEFTEDELPYDDCVFGGQRLTL
B7: binds [8].

B8: MBP-IκBα pep(s) C308F (peptide, UniProt P25963 301-317, looked up)
chain: DELPYDDFVFGGQRLTL
B8: binds [8].

B9: binds [9].

B10: p100 pep (synthetic, residues 8-29 of p100) (peptide)
peptide: GLDGIIEYDDFKLNSSIVEPKE
B10 was tested, and the Kd [5] was about 12 µM, the dH [5] was about -13.4 kcal/mol and the “stoichiometry N” value [5] was 0.6.
